The list is not random: actives were taken first. Their share in the collection is about 2.7%.
HNF4A DNA FP – change in binding of human HNF4 alpha to DNA | P41235 | HNF4a-FITC DNA binding, fluorescence polarization, 1 h | activity change, % at 10 µM | 360,000 tested, 0.3% active | AID 1224865; in the data active means activity change above about 30%, passing the limit was not always enough
Target sequence (P41235 whole entry, looked up): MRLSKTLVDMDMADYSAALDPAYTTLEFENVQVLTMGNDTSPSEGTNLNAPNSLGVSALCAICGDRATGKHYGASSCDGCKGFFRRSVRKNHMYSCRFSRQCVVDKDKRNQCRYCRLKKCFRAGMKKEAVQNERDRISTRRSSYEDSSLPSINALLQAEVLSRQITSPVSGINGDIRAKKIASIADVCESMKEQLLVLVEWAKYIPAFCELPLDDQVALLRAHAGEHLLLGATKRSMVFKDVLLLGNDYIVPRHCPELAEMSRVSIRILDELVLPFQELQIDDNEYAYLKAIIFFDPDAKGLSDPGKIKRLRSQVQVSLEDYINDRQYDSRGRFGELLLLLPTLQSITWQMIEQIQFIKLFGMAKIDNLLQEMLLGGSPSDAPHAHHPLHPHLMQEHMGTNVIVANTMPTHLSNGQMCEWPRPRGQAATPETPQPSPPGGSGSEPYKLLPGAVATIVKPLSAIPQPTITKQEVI
Rpn11 inh – inhibitors of human proteasome Rpn11 | 360,000 tested, 0.59% active | AID 588493 | inhibition, % at 20 µM | human 26S proteasome, Ub4-pepOG fluorescence polarization; 20S core pre-blocked with epoxomicin | O00487;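 active means inhibition at 20 µM, scaled to each plate's controls, above about 33%, limit read from the data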
Target sequence (O00487 whole entry, looked up): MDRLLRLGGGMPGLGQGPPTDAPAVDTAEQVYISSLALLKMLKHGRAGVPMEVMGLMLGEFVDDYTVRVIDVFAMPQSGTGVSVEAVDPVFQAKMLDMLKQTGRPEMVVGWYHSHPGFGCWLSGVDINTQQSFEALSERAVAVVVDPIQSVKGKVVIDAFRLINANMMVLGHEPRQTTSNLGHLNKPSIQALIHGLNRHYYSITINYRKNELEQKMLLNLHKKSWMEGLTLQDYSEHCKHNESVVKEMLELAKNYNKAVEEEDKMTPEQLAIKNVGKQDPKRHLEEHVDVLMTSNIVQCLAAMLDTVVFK
PP1 counter – counter-screen for PP5 inhibitors: inhibitors of human PP1-alpha | inhibition, % at 6.7 µM | P62136 | 320,000 tested, 0.9% active | purified PP1alpha, OMFP fluorescence;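 active means inhibition above the mean inhibition of all tested compounds plus 3 SD, computed separately for each screening campaign, cut at about 15% in these data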
TPT1 inh – inhibitors of Candida albicans tRNA 2'-phosphotransferase TPT1. recombinant caTPT1, FP RNA substrate dephosphorylation. 300,000 tested, 0.81% active. AID 1962. inhibition, % at 5 µM;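 active means inhibition above the mean of all tested compounds plus 3 SD, set per screening campaign, cut at about 24% in these data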;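 further: plate controls were DMSO alone for no effect and ferristatin control at 100 nM for full effect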
CSN deneddyl inh – inhibitors of human CSN-mediated cullin deneddylation | inhibition, % at 12.5 µM | AID 651999 | Q92905 | Purified CSN, SCF-Nedd8-OG deneddylation, fluorescence polarization | 360,000 tested, 0.38% active;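 active means pattern-corrected inhibition above about 35%, with an unprinted fluorescence ratio check between 0.5 and 1.5, limit read from the data, passing the limit was not always enough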;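 further: 0% = enzyme with substrate and 100% = substrate without enzyme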
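Assay system: purified human Csn5 enzyme expressed in HEK293T cells; measure: % inhibition; also added: SCFSkp2-Nedd8OG substrate at 10 nM final; technique: fluorescence polarization; times: reaction 90 min, room temperature; medium: Tris buffer pH 7.5, NaCl, DTT, Tween-20, trehalose, ovalbumin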
NadD inh – NadD (S. aureus) enzyme inhibition; purified NadD enzyme, colorimetric absorbance read-out; inhibition, % at 20 µM; 360,000 tested, 0.78% active; AID 602399; in the data active means inhibition above about 26%
TPT1 inh confirm – TPT1 (C. albicans) inhibition, confirmation | shares compounds with TPT1 inh | recombinant caTPT1, fluorescence polarization, RNase T1 coupled | inhibition, % at 5 µM | 2,400 tested, 74% active;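 active means inhibition above the primary screen limit, the mean inhibition of all tested compounds plus 3 SD, cut at about 25% in these data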
RNase T1 inh – blocks Aspergillus oryzae RNase T1, a TPT1 counter-screen; shares compounds with TPT1 inh; RNase T1 cleavage, fluorescence polarization, 1536-well; inhibition, % at 5 µM; 2,400 tested, 83% active; AID 2153;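 active means inhibition above the solvent-only control well mean plus 3 SD, limit set per screening run, cut at about 23% in these data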;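 further: plate controls were DMSO wells with enzyme for no effect and wells without RNase T1 for full effect; inhibitors block cleavage so intact labeled substrate keeps polarization high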
Numbers without * were called inactive; nt = not tested or not shown.

SMILES | HNF4A DNA FP | Rpn11 inh | PP1 counter | TPT1 inh | CSN deneddyl inh | NadD inh | TPT1 inh confirm | RNase T1 inh
CC(C)(C)C1CCC(=NNC(=O)C2COc3ccccc3O2)CC1 (centres undefined) | -0.6 | 1.0 | -2.9 | nt | 4.4 | -1.5 | nt | nt
O=C(O)c1cc(S(=O)(=O)NCCOc2ccccc2)ccc1Cl | -0.3 | -2.9 | nt | nt | -2.1 | -1.4 | nt | nt
CCOc1ccc(S(=O)(=O)N2CCN=C2c2ccccc2)c(C)c1C | -0.1 | 6.4 | -1.6 | -0.5 | 0.5 | -7.2 | nt | nt
Cc1cc(C2=NNC(=NC3CC3)SC2)c(C)n1-c1c(C)n(C)n(-c2ccccc2)c1=O | 2.6 | 2.4 | 1.0 | 5.2 | -2.6 | 0.7 | nt | nt
Cc1ccc(/C=C2\CCC3=C2OC(N)=C(C#N)C3c2ccc(C)cc2)cc1 (centres undefined) | 60.2 | nt | 10.3 | 122.2* | 65.2 | 45.5* | 121.1* | 111.9*
CCCCCCN1C=CC(=C/C=C(\C#N)C(=O)OCC)C=C1 | 195.9 | nt | -5.0 | 175.9* | 56.2 | 1.6 | 193.3* | 172.8*
CCOC(=O)c1sc(N)c(C#N)c1COC(=O)CNC(=O)c1cc(OC)c(OC)c(OC)c1 | 99.1* | nt | -3.0 | 78.5* | 71.1* | -1.0 | 92.3* | 102.5*
C#CCOCCOCCOCCNc1nc(N2CCN(C(=O)CCCCCCCCCCNC(=O)[C@H](CO)n3cc(CCCSC)nn3)CC2)nc(N2CCN(C(=O)CCCCCCCCCCNC(=O)[C@H](CCCCN)n3cc(CCO)nn3)CC2)n1 | 14.2 | 5.4 | nt | nt | 13.7 | 17.6 | nt | nt
CCN(CC)c1ccc2cc(C#N)c(=O)oc2c1 | 21.6 | 7.3 | -0.5 | 46.0* | -11.8 | -1.7 | 44.5* | 57.7*
O=Cc1ccc(OCc2ccccn2)cc1 | -2.1 | -0.6 | -4.0 | 50.6* | -1.2 | -4.3 | 2.0 | 1.5
CS(=O)(=O)Nc1ccc(-c2ccc(/C=C3\SC(N)=NC3=O)o2)cc1 | 42.4* | 21.6 | -1.6 | 44.4* | 10.3 | -7.6 | 54.2* | 68.1*
Cc1ccc(S(=O)(=O)N2CCN(C(=O)CCn3cncn3)CC2)cc1C | 0.6 | 1.9 | -0.3 | -2.1 | -2.9 | 6.2 | nt | nt
CC(=O)c1cccc(S(=O)(=O)Nc2ccccc2N2CCOCC2)c1 | -0.4 | 0.7 | nt | nt | -3.9 | -0.4 | nt | nt
O=C(OCC#CCSc1nnc(-c2cccc3ccccc23)o1)c1cnc[nH]1 | -0.3 | -5.8 | nt | nt | -1.0 | 2.3 | nt | nt
COc1cc(/C=C/C(=O)OCC(=O)N2CCN(S(=O)(=O)c3ccc(C)cc3C)CC2)cc(Cl)c1OC | -1.5 | -1.1 | nt | nt | 1.2 | 0.7 | nt | nt
O=[N+]([O-])c1ccc2nc(Cl)nc(-c3ccccc3)c2c1 | -1.3 | 2.7 | nt | nt | 0.6 | -3.2 | nt | nt
CN(C)c1ccc(/C=C2\SC(=S)N(Nc3ncc(C(F)(F)F)cc3Cl)C2=O)cc1 | 165.7 | nt | -3.3 | 123.0* | -68.4 | 19.2 | 141.1* | 129.5*
COc1ccccc1NC(=O)/C(C#N)=C/c1cc([N+](=O)[O-])ccc1N1CCCC1 | -105.4 | -139.6 | 0.2 | 38.1* | -76.7 | 1.6 | 74.0* | 85.5*
COc1ccc(NC(=O)C23CC4CC(CC(Cl)(C4)C2)C3)cc1S(=O)(=O)N1CCOCC1 | 6.9 | 0.3 | nt | nt | -3.4 | -2.4 | nt | nt
CC1(C)CC(=O)C(C2=NC3(CCCCCC3)Cc3ccccc32)=C(O)C1 | 2.5 | 5.1 | -7.0 | 28.2* | 0.8 | 1.2 | -1.3 | 4.0
CCOc1ccccc1N1CCN(c2nc(N)c(C#N)c(CC#N)c2C#N)CC1 | 7.6 | 19.6 | 3.2 | 27.9* | 18.2 | 14.0 | 30.0* | 41.9*
Cc1[nH]nc2c1C(c1ccsc1C)C(C#N)=C(N)O2 (centres undefined) | 4.5 | -8.7 | 0.6 | -3.5 | 2.4 | 7.9 | nt | nt
O=C(O)c1ccc(N=Nc2c(O)[nH]c3cc(Cl)ccc23)cc1 | 20.4 | 43.7* | -1.1 | 29.2* | 8.8 | -0.4 | 54.2* | 67.2*
COC(=O)c1c(NC(=O)c2ccc(N(C)S(=O)(=O)c3ccc(C)cc3)cc2)sc2c1CCCC2 | -2.7 | -3.7 | -3.2 | -0.7 | 3.8 | 9.1 | nt | nt
COc1ccc(C(=O)C[n+]2cc(Br)cc3ccccc32)cc1[N+](=O)[O-] | 2.8 | 20.8 | 7.2 | 45.0* | -1.3 | 7.5 | 39.2* | 56.1*
SMILES | HNF4A DNA FP | Rpn11 inh | PP1 counter | TPT1 inh | CSN deneddyl inh | NadD inh | TPT1 inh confirm | RNase T1 inh
O=C(O)c1ccc(N/N=C/c2ccc(-c3ccc(Cl)cc3Cl)o2)cc1 | -1.4 | -1.6 | 13.4 | 4.4 | 31.2 | 11.6 | nt | nt
O/C(=C\c1ccc2ccccc2n1)c1ccncc1 | 22.7 | 22.5 | -1.0 | 53.4* | 11.0 | -10.5 | 80.9* | 90.4*
O=C(N/N=C/c1cc(Br)cc(Br)c1O)c1ccncc1 | nt | nt | -0.5 | 89.2* | nt | nt | 77.4* | 83.2*
Cc1ccc(-c2nc(CN3CCCCC3c3cccc(F)c3)c(C)o2)o1 (centres undefined) | 18.5 | 27.8 | 2.4 | 33.1* | 8.5 | 7.5 | 23.3 | 29.7*
COc1cc(/C=C/C(=O)OCC(=O)N2CC(C)OC(C)C2)ccc1OCC#N (centres undefined) | 0.9 | 2.7 | nt | nt | -0.2 | 6.1 | nt | nt
COc1ccc(/C=C2\CCC/C(=C\C=N\N(C)C)C2=O)cc1 | 13.2 | nt | -0.4 | 36.8* | 29.2 | 4.8 | 45.0* | 55.5*
C=CCNC(=O)c1cc2c(=O)c3ccccc3oc2nc1C | -0.6 | 6.8 | -3.2 | 48.4* | 18.9 | 8.2 | 10.8 | 15.6
OCCCNc1ncnc2sc3c(c12)CCN(Cc1ccccc1)C3 | 25.5 | 27.1 | 1.9 | 24.4* | 9.7 | 3.0 | 49.3* | 63.8*
CN1C[C@@H]2[C@@H]3C(=O)N(Cc4ccccc4)C(=O)[C@@H]3[C@](C)(C1=O)N2C(=O)c1ccc(Cl)cc1 | -1.8 | -1.0 | nt | nt | -1.8 | 0.3 | nt | nt
CCCCNC(=O)c1cc(-c2ccccc2)sc1N | 14.8 | nt | nt | nt | 6.4 | nt | nt | nt
C[C@H]1C(=O)N(C)CCN1C(=O)c1cccc(OC2CCN(CC(C)(C)C)CC2)c1 | -5.4 | 6.4 | -1.9 | -0.7 | 0.4 | -2.3 | nt | nt
CCCCOc1ccc(-c2nc(/C=N/c3nccs3)c(O)o2)cc1 | 2.1 | 8.8 | 5.8 | 4.7 | -19.0 | 3.1 | nt | nt
Cc1cccc(C)c1-n1c(C)cc(/C=N/NC(N)=S)c1C | 1.7 | 12.7 | 4.0 | 9.4 | 0.9 | 9.1 | nt | nt
COc1ccc(C2C(C#N)=C(N)SC(N)=C2C#N)cc1OC | 115.6 | nt | -2.5 | 102.7* | 36.8 | 5.4 | 70.6* | 81.5*
COc1ccc2c(n1)Sc1nc3ccccc3nc1N2 | 32.1 | nt | -1.0 | 41.5* | 30.9 | 3.7 | 55.9* | 64.1*
Cc1cc(C2C(C#N)=C(N)Oc3n[nH]c(C)c32)c(C)s1 (centres undefined) | -0.7 | 5.5 | 2.7 | -2.0 | -2.5 | -4.6 | nt | nt
CC(=O)c1ccc(Nc2ccc([N+](=O)[O-])c3nonc23)cc1 | 13.1 | 25.9 | -0.7 | 29.5* | 9.3 | -4.2 | 36.6* | 52.3*

Assay outcomes as filed in PubChem.
